Experimental data published in publication PMC8682075 (Biochimie, 2020).
Entries after “also recorded” stand apart in the source; their conditions may differ.

Assays:
[1] = target: T1, MMUT WT (Homo sapiens, UniProt P22033); assay: Activity screen; type: biochemical; settings: cobamide 1 μM, MMUT WT 0.01 μM, 30 minutes
T1 sequence (P22033 33-750): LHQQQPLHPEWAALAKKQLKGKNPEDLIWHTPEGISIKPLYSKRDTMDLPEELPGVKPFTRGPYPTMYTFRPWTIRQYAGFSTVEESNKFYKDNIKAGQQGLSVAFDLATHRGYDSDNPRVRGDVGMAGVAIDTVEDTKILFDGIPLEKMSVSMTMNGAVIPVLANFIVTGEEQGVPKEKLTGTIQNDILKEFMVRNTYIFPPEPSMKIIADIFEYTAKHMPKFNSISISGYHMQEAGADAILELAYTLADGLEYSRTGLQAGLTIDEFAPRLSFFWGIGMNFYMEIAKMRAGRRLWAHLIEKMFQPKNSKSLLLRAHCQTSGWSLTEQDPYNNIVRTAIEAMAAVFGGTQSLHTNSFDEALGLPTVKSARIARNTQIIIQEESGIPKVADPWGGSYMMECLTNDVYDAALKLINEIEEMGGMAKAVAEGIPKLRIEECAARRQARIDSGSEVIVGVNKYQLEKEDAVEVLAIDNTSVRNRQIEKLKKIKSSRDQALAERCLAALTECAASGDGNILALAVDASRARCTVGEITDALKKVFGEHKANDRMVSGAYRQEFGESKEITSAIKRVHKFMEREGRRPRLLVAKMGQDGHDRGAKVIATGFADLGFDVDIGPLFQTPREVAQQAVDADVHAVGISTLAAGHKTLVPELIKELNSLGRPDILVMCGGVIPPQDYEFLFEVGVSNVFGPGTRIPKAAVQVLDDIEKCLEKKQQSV
Outline: (§1)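 At 30 °C, reaction was started with thiokinase, MgCl₂, ADP and methylmalonyl-CoA. Final levels were cofactor 1 μM and (R)-methylmalonyl-CoA 2 mM. Enzyme was WT 0.01 μM, G717V 1 μM, other variants 0.1 μM. After 30 min, an aliquot went into 2.5 mM DTNB; CoA was taken from A412 (ε 14,150 M⁻¹ cm⁻¹).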

[2] = system: MMUT variants G648D, V633G, G717V, P86L, Y100C, Y231N; assay: Activity screen; type: biochemical, human; settings: cobamide 1 μM, variants 0.1 μM (G717V 1 μM), 30 minutes
Outline: as §1

[3] = system: Human intrinsic factor (IF); settings: cited from earlier work
[4] = target: T2, MMUT (methylmalonyl-CoA mutase) (Homo sapiens, UniProt P22033); assay: Coupled thiokinase/DTNB spectrophotometric MMUT activity assay; type: biochemical; settings: for MMUT activity with the cobamide (in words): coupled spectrophotometric assay; for KM, app relative to AdoCbl: higher than AdoCbl
T2 sequence (P22033 33-750): T1 sequence (P22033 33-750)
Outline: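 In the coupled kinetic assay, succinyl-CoA was converted by thiokinase to CoA, which was detected spectrophotometrically with DTNB. C-terminally His-tagged MMUT was at 10 nM. Enzymatically made (R)-methylmalonyl-CoA was fixed at 4 mM. Adenosylated cofactor was varied per cofactor, from 0.031 μM at lowest to 12 μM at highest. K_M,app and k_cat come from ≥5 replicates over ≥2 independent experiments and two biological samples.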

[5] = target: T2, MMUT (methylmalonyl-CoA mutase); assay: Binding kinetics by stopped-flow fluorescence spectroscopy; settings: MMUT 0.2 μM, cobamide 4.8 – 16.2 μM (to 24.3 μM for Ado[Phe]Cba)
Outline: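 Stopped-flow fluorimetry used C-terminally His-tagged MMUT at 0.2 μM final after mixing. Adenosylated cofactor was added at 4.8, 7.2, 10.8 and 16.2 μM (24.3 μM for one cofactor). Excitation was 282 nm, with emission through a 320 nm long-pass filter. Traces, minus the buffer-addition control, were fitted to first-order exponential decay to give k_obs. k_on was the slope of k_obs versus concentration, from four technical replicates.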

[6] = target: T2, MMUT (methylmalonyl-CoA mutase); assay: Cobamide equilibrium binding by quenching of intrinsic protein fluorescence; settings: for binding to MMUT (in words): micromolar cobamide concentrations
Outline: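 Fluorescence quenching used MMUT at 0.2 μM, from N-terminal His-tag (E. coli BL21(DE3)pLysS) and C-terminal His-tag preparations. Adenosylated cofactor was titrated at 0.19–2.5 μM or 0.23–2.5 μM, depending on cofactor class. Plate-reader excitation/emission was 282/340 nm. Kd came from a quadratic fit allowing for ligand depletion. Values were averaged over ≥5 technical replicates from ≥2 independent experiments.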

C/C1=C2/[N-][C@H]([C@H](CC(N)=O)[C@@]2(C)CCC(=O)NC[C@@H](C)OP(=O)([O-])O[C@H]2[C@@H](O)[C@@H](n3cnc4cccc(C)c43)O[C@@H]2CO)[C@]2(C)N=C(/C(C)=C3N=C(/C=C4N=C1[C@@H](CCC(N)=O)C\4(C)C)[C@@H](CCC(N)=O)[C@]\3(C)CC(N)=O)[C@@H](CCC(N)=O)[C@]2(C)CC(N)=O.[CH2-][C@H]1O[C@@H](n2cnc3c(N)ncnc32)[C@H](O)[C@@H]1O.[Co+3] [J, 7-methylbenzimidazolylcobamide]
activity of WT MMUT with the cobamide (in words) [1]: active | activity of MMUT variants with the cobamide (in words) [2]: partially or entirely lost the ability to use

C/C1=C2/[N-][C@H]([C@H](CC(N)=O)[C@@]2(C)CCC(=O)NC[C@@H](C)O)[C@]2(C)N=C(/C(C)=C3N=C(/C=C4N=C1[C@@H](CCC(N)=O)C\4(C)C)[C@@H](CCC(N)=O)[C@]\3(C)CC(N)=O)[C@@H](CCC(N)=O)[C@]2(C)CC(N)=O.[Co+3] [cobinamide]
IF affinity (in words) [3]: low affinity

cyano-5-hydroxybenzimidazolylcobamide [CN[5-OHBza]Cba]
IF affinity, lower than affinity for CNCbl [3]: no more than 2 fold

cyano-para-cresolylcobamide [CN[Cre]Cba]
IF affinity (in words) [3]: low affinity

C/C1=C2/[N-][C@H]([C@H](CC(N)=O)[C@@]2(C)CCC(=O)NC[C@@H](C)OP(=O)([O-])O[C@H]2[C@@H](O)[C@@H](n3cnc4cccc(N)c43)O[C@@H]2CO)[C@]2(C)N=C(/C(C)=C3N=C(/C=C4N=C1[C@@H](CCC(N)=O)C\4(C)C)[C@@H](CCC(N)=O)[C@]\3(C)CC(N)=O)[C@@H](CCC(N)=O)[C@]2(C)CC(N)=O.[CH2-][C@H]1O[C@@H](n2cnc3c(N)ncnc32)[C@H](O)[C@@H]1O.[Co+3] [K, 7-aminobenzimidazolylcobamide]
activity of WT MMUT with the cobamide (in words) [1]: active | activity of MMUT variants with the cobamide (in words) [2]: partially or entirely lost the ability to use

C/C1=C2/[N-][C@H]([C@H](CC(N)=O)[C@@]2(C)CCC(=O)NC[C@@H](C)OP(=O)([O-])O[C@H]2[C@@H](O)[C@@H](Oc3ccccc3)O[C@@H]2CO)[C@]2(C)N=C(/C(C)=C3N=C(/C=C4N=C1[C@@H](CCC(N)=O)C\4(C)C)[C@@H](CCC(N)=O)[C@]\3(C)CC(N)=O)[C@@H](CCC(N)=O)[C@]2(C)CC(N)=O.[CH2-][C@H]1O[C@@H](n2cnc3c(N)ncnc32)[C@H](O)[C@@H]1O.[Co+3] [Ado[Phe]Cba, adenosylphenolylcobamide]
activity of WT MMUT with the cobamide (in words) [1]: active | MMUT activity with the cobamide (in words) [4]: active | KM, app relative to AdoCbl [4]: 100 fold

6-azabenzimidazolylcobamide
activity of WT MMUT with the cobamide (in words) [1]: No activity

adenosyladeninylcobamide [Ado[Ade]Cba]
IF binding relative to AdoCbl [3]: six orders of magnitude more weakly

C/C1=C2/[N-][C@H]([C@H](CC(N)=O)[C@@]2(C)CCC(=O)NC[C@@H](C)OP(=O)([O-])O[C@H]2[C@@H](O)[C@@H](Oc3ccc(C)cc3)O[C@@H]2CO)[C@]2(C)N=C(/C(C)=C3N=C(/C=C4N=C1[C@@H](CCC(N)=O)C\4(C)C)[C@@H](CCC(N)=O)[C@]\3(C)CC(N)=O)[C@@H](CCC(N)=O)[C@]2(C)CC(N)=O.[CH2-][C@H]1O[C@@H](n2cnc3c(N)ncnc32)[C@H](O)[C@@H]1O.[Co+3] [Ado[Cre]Cba]
activity of WT MMUT with the cobamide (in words) [1]: active | activity of MMUT variants with the cobamide (in words) [2]: supported activity to a large extent in all of the variants | KM, app (in words) [4]: in the range of the benzimidazolyl cobamides | MMUT activity with the cobamide (in words) [4]: active | kon relative to AdoCbl (in words) [5]: about six times higher | binding to MMUT (in words) [6]: bound too strongly to measure a Kd value; also recorded: higher affinity for Ado[Cre]Cba than AdoCbl

C/C1=C2/[N-][C@H]([C@H](CC(N)=O)[C@@]2(C)CCC(=O)NC[C@@H](C)OP(=O)([O-])O[C@H]2[C@@H](O)[C@@H](n3cnc4ccccc43)O[C@@H]2CO)[C@]2(C)N=C(/C(C)=C3N=C(/C=C4N=C1[C@@H](CCC(N)=O)C\4(C)C)[C@@H](CCC(N)=O)[C@]\3(C)CC(N)=O)[C@@H](CCC(N)=O)[C@]2(C)CC(N)=O.[CH2-][C@H]1O[C@@H](n2cnc3c(N)ncnc32)[C@H](O)[C@@H]1O.[Co+3] [Ado[Bza]Cba]
activity of WT MMUT with the cobamide (in words) [1]: active | MMUT activity with the cobamide (in words) [4]: active | KM, app relative to AdoCbl [4]: 10 fold | difference in Kd relative to AdoCbl [6]: ~ 25 fold

3-deazaadeninylcobamide
activity of WT MMUT with the cobamide (in words) [1]: No activity

cyanobenzimidazolylcobamide [CN[Bza]Cba]
IF affinity, lower than affinity for CNCbl [3]: no more than 2 fold

6-methyladeninylcobamide
activity of WT MMUT with the cobamide (in words) [1]: No activity

C/C1=C2/[N-][C@H]([C@H](CC(N)=O)[C@@]2(C)CCC(=O)NC[C@@H](C)OP(=O)([O-])O[C@H]2[C@@H](O)[C@@H](n3cnc4cc(C)ccc43)O[C@@H]2CO)[C@]2(C)N=C(/C(C)=C3N=C(/C=C4N=C1[C@@H](CCC(N)=O)C\4(C)C)[C@@H](CCC(N)=O)[C@]\3(C)CC(N)=O)[C@@H](CCC(N)=O)[C@]2(C)CC(N)=O.[CH2-][C@H]1O[C@@H](n2cnc3c(N)ncnc32)[C@H](O)[C@@H]1O.[Co+3] [Ado[5-MeBza]Cba]
activity of WT MMUT with the cobamide (in words) [1]: active | MMUT activity with the cobamide (in words) [4]: active

adenosyl-5-fluorobenzimidazolylcobamide [compound P]
activity of WT MMUT with the cobamide (in words) [1]: active | activity of MMUT variants with the cobamide (in words) [2]: some variants also had appreciable activity

C/C1=C2/[N-][C@H]([C@H](CC(N)=O)[C@@]2(C)CCC(=O)NC[C@@H](C)OP(=O)([O-])O[C@H]2[C@@H](O)[C@@H](n3cnc4nc(C)nc(N)c43)O[C@@H]2CO)[C@]2(C)N=C(/C(C)=C3N=C(/C=C4N=C1[C@@H](CCC(N)=O)C\4(C)C)[C@@H](CCC(N)=O)[C@]\3(C)CC(N)=O)[C@@H](CCC(N)=O)[C@]2(C)CC(N)=O.[CH2-][C@H]1O[C@@H](n2cnc3c(N)ncnc32)[C@H](O)[C@@H]1O.[Co+3] [Ado[2-MeAde]Cba, adenosyl-2-methyladeninylcobamide]
IF binding relative to AdoCbl [3]: six orders of magnitude more weakly

purinylcobamide
activity of WT MMUT with the cobamide (in words) [1]: No activity

C/C1=C2/[N-][C@H]([C@H](CC(N)=O)[C@@]2(C)CCC(=O)NC[C@@H](C)O)[C@]2(C)N=C(/C(C)=C3N=C(/C=C4N=C1[C@@H](CCC(N)=O)C\4(C)C)[C@@H](CCC(N)=O)[C@]\3(C)CC(N)=O)[C@@H](CCC(N)=O)[C@]2(C)CC(N)=O.[CH2-][C@H]1O[C@@H](n2cnc3c(N)ncnc32)[C@H](O)[C@@H]1O.[Co] [Ado-cobinamide]
binding to MMUT (in words) [6]: lower affinity than AdoCbl
